Experimental data: ChEMBL document CHEMBL2346506, “Cytotoxicity and modulation of cancer-related signaling by (Z)- and (E)-3,4,3',5'-tetramethoxystilbene isolated from Eugenia rigida” (J Nat Prod, 2013)
Active and inactive are the calls of the source. The calls are words filed in the database; no cut-off is given here.

Assays:
[1] = biological target: T1, Nitric oxide synthase, inducible (Mus musculus) (UniProt P29477); assay: Inhibition of iNOS in LPS-induced mouse RAW264.7 cells assessed as inhibition of […] up to 33.3 uM measured after 24 hrs; type: cell-based
T1 sequence (whole entry): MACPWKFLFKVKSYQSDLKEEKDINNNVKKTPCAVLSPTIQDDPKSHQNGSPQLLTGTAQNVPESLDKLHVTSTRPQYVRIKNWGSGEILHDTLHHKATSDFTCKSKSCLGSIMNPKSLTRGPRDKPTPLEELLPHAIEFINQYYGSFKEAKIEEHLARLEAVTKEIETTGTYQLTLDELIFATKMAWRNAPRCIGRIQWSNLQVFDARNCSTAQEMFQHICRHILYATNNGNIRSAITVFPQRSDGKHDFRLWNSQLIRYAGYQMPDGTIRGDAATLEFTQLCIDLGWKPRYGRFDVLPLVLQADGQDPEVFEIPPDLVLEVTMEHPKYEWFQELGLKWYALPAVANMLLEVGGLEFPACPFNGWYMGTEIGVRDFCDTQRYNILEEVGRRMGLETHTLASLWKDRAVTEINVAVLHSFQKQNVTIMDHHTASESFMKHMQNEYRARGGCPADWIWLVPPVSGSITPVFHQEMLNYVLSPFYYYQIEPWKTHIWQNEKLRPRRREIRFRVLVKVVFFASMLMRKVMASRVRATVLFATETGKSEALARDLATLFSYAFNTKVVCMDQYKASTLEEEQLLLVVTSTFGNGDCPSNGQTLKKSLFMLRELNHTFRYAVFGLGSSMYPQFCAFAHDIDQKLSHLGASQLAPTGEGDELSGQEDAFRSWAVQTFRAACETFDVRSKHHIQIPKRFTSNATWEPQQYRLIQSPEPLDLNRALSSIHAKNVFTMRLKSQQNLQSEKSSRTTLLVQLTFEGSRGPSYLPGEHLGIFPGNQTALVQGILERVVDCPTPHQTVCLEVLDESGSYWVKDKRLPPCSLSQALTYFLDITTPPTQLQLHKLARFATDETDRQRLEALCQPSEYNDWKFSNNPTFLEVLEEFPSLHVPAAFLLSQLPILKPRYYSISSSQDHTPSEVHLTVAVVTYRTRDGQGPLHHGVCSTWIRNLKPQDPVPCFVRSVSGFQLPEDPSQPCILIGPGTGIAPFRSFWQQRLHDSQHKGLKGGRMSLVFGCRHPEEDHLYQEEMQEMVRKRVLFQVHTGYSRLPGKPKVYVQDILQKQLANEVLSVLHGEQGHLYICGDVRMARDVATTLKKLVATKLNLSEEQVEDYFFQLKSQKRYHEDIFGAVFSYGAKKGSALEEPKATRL
How it was run: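 RAW 264.7 macrophages seeded at 50 000 per well and grown 24 h. Compound added 30 min before LPS (5 μg/mL), then cells incubated a further 24 h. Nitrite in the supernatant measured with Griess reagent relative to vehicle control. Parthenolide served as positive control; cytotoxicity checked in parallel.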

HL-60 [2] = assay: Inhibition of PMA induced ROS generation in human HL60 cells assessed as inhibition of ROA mediated oxidation of DCFH; type: functional, cell-based
How it was run: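 HL-60 cells (0.8 × 10⁶/mL) in RPMI-1640 with 10% FBS were pretreated 30 min with compound (0.4–100 μM). PMA (100 ng/mL) was then added for 30 min, followed by DCFH-DA (5 μg/mL) for 15 min. DCF fluorescence read at Ex 485 / Em 530 nm and compared with vehicle control. Trolox served as positive control.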

[3] = Inhibition of Hedgehog signaling pathway in human HeLa cells assessed as inhibition of PMA induced luciferase at 100 uM treated 30 mins before induction; type: cell-based
How it was run: (§1)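 Reporter assay in cells transfected with pathway luciferase plasmids. Cells plated at 0.015 × 10⁶ per well in 10% FBS, switched after 24 h to DMEM with 1% FBS, then transfected. 24 h after transfection, compound (final 40, 60, 80 or 100 μM) was added, followed 30 min later by inducer (IL-6, TGF-β, wnt3a or PMA). Luciferase was read 4 or 6 h after induction (6 h for Notch, Wnt, Hedgehog). Value is the IC50 or the lowest concentration giving maximal 50–60% inhibition; two independent experiments.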

[4] = Inhibition of Wnt signaling pathway in human HeLa cells assessed as measured as lowest concentration required 50 to 60 % inhibition of Wnt3a induced luciferase treated 30 mins before induction; type: cell-based; how it was run: as §1
[5] = Inhibition of Wnt signaling pathway in human HeLa cells assessed as inhibition of Wnt3a induced luciferase treated 30 mins before induction; type: cell-based; how it was run: as §1
[6] = biological target: Forkhead box protein O1 (Homo sapiens) (UniProt Q12778); assay: Inhibition of FoxO signaling pathway in human HeLa cells assessed as inhibition of luciferase at 100 uM […]; type: cell-based
[7] = Inhibition of Notch signaling pathway in human HeLa cells assessed as inhibition of PMA induced luciferase at 100 uM treated 30 mins before induction; type: cell-based; how it was run: as §1
[8] = Inhibition of Ets signaling pathway in human HeLa cells assessed as inhibition of PMA induced luciferase at 100 uM treated 30 mins before induction; type: cell-based; how it was run: as §1
[9] = biological target: Myc proto-oncogene protein (Homo sapiens) (UniProt P01106); assay: Inhibition of Myc signaling pathway in human HeLa cells assessed as inhibition of PMA induced luciferase at 100 uM treated 30 mins before induction; type: cell-based; how it was run: as §1
[10] = Inhibition of E2F signaling pathway in human HeLa cells assessed as inhibition of PMA induced luciferase at 100 uM treated 30 mins before induction; type: cell-based; how it was run: as §1
[11] = Inhibition of NFkappaB signaling pathway in human HeLa cells assessed as inhibition of PMA induced luciferase at 100 uM treated 30 mins before induction; type: cell-based; how it was run: as §1
[12] = Inhibition of NFkappaB signaling pathway in human HeLa cells assessed as inhibition of PMA induced luciferase treated 30 mins before induction; type: cell-based; how it was run: as §1
[13] = Inhibition of AP1 signaling pathway in human HeLa cells assessed as measured as lowest concentration required 50 to 60 % inhibition of PMA induced luciferase treated 30 mins before induction; type: cell-based; how it was run: as §1
[14] = Inhibition of AP1 signaling pathway in human HeLa cells assessed as inhibition of PMA induced luciferase treated 30 mins before induction; type: cell-based; how it was run: as §1
HeLa [15] = assay: Inhibition of smad3/4 signaling pathway in human HeLa cells assessed as measured as lowest concentration required 50 to 60 % inhibition of TGF-beta induced luciferase treated 30 mins before induction; type: functional; how it was run: as §1
HeLa [16] = assay: Inhibition of Stat3 signaling pathway in human HeLa cells assessed as inhibition of IL-6 induced luciferase at 100 uM treated 30 mins before induction; type: functional; how it was run: as §1
HeLa [17] = assay: Inhibition of smad3/4 signaling pathway in human HeLa cells assessed as inhibition of TGF-beta induced luciferase treated 30 mins before induction; type: functional, cell-based; how it was run: as §1
Vero = assay: Cytotoxicity against african green monkey Vero cells assessed as growth inhibition measured at 100 uM after 48 hrs by […] assay; type: cell-based; details: chlorocebus sabaeus
LLC-PK1 = assay: Cytotoxicity against pig LLC-PK1 cells assessed as growth inhibition measured at 100 uM after 48 hrs by […] assay; type: cell-based, Sus scrofa; details: llc-pk1, 48 h
SK-OV-3 = assay: Cytotoxicity against human SKOV3 cells assessed as growth inhibition measured at 100 uM after 48 hrs by […] assay; type: functional, cell-based
HL-60 [18] = assay: Cytotoxicity against human HL60 cells assessed as growth inhibition measured after 48 hrs by XTT assay; type: functional, cell-based; details: HL-60, 48 h
HeLa [19] = assay: Cytotoxicity against human HeLa cells assessed as growth inhibition measured after 48 hrs by Neutral Red dye assay
SK-MEL = assay: Cytotoxicity against human SK-MEL cells assessed as growth inhibition measured after 48 hrs by Neutral Red dye assay
KB = assay: Cytotoxicity against human KB cells assessed as growth inhibition measured at 100 uM after 48 hrs by Neutral Red dye assay
BT-549 = assay: Cytotoxicity against human BT549 cells assessed as growth inhibition measured at 100 uM after 48 hrs by Neutral Red dye assay

Chain of Forkhead box protein O1 (Homo sapiens) (Q12778 whole entry): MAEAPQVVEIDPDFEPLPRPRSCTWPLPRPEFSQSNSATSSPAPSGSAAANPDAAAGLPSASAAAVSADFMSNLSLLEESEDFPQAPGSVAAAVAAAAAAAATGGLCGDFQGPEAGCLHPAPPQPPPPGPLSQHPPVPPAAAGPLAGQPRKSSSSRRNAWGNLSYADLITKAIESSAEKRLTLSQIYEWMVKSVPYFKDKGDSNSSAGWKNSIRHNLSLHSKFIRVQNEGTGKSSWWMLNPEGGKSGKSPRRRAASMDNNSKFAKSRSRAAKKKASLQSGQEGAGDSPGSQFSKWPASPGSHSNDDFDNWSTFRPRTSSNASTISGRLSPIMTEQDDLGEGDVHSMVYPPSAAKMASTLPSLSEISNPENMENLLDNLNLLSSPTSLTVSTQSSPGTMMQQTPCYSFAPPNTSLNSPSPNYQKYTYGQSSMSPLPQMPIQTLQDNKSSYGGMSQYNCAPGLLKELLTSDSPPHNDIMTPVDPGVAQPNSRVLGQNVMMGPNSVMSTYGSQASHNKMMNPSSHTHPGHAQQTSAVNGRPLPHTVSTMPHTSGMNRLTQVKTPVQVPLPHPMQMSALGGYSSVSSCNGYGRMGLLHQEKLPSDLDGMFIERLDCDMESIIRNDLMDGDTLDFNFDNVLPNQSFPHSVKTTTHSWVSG
Chain of Myc proto-oncogene protein (Homo sapiens) (P01106 whole entry): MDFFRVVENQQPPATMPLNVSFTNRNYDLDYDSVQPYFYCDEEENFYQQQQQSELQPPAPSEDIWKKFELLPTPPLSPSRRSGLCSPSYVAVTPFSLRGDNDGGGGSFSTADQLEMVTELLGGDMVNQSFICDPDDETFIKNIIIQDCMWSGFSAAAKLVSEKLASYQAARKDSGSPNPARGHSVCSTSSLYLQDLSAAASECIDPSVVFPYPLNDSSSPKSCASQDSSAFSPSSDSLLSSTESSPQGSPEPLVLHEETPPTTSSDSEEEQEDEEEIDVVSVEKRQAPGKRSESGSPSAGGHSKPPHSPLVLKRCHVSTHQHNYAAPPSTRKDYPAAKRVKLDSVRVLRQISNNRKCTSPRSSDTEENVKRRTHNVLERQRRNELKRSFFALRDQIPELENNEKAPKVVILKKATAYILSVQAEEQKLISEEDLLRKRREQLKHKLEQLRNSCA

## COc1cc(/C=C/c2ccc(OC)c(OC)c2)cc(OC)c1 [(E)-3,4,3',5'-TETRAMETHOXYSTILBENE]
[1]
  inhibition: inactive
HL-60 [2]
  IC50: 33.3 µM
[3]
  inhibition: < 40%
[4]
  MED: 80 µM
[5]
  IC50: 80 µM
[6]
  inhibition: < 40%
[7]
  inhibition: < 40%
[8]
  inhibition: < 40%
[9]
  inhibition: < 40%
[10]
  inhibition: < 40%
[11]
  inhibition: < 40%
[12]
  IC50: 90 µM
[13]
  MED: 100 µM
[14]
  IC50: 80 µM
HeLa [15]
  MED: 77 µM
HeLa [16]
  inhibition at 100 µM: < 40%
HeLa [17]
  IC50: 100 µM
Vero
  growth inhibition (GI): Not Active
LLC-PK1
  growth inhibition (GI): Not Active
SK-OV-3
  growth inhibition (GI): inactive
HL-60 [18]
  IC50: 33.3 µM
HeLa [19]
  IC50: 8 µM
SK-MEL
  IC50: 60 µM
KB
  growth inhibition (GI): inactive
BT-549
  growth inhibition (GI): inactive
